The source of these data is publication PMC6944734 (Alzheimer's & Dementia : Translational Research & Clinical …, 2019).

The test system of this assay is primary mouse neuronal cultures. Nature of the assay: Synaptic recordings. Format: cell-based. Particulars: compared with the control. Put shortly:
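Primary neurons from E18 mouse embryos plated at 10 K per well on coverslips. At DIV 11–13, sister coverslips from the same pups were treated 24 or 72 h before recording with DMSO (n = 4), γ-secretase inhibitor DAPT (n = 5) or test compound (n = 4), and all recorded the same day. Spontaneous miniature events analysed for frequency, interevent interval, amplitude and decay. Access resistance 2–14 MΩ.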

On to `C[C@H](NC(=O)Cc1cc(F)cc(F)c1)C(=O)N[C@H](C(=O)OC(C)(C)C)c1ccccc1` [difluorphenacetyl-alanyl phenylglycine t-butyl ester], for which the “Single quantum (amplitudes below 20 pA) and multiquantal (~35–45 pA) releases” value was “significantly more”.
